{
  "source": "ChEMBL document CHEMBL1149086",
  "about": "“Antimalarial and antitumor evaluation of novel C-10 non-acetal dimers of 10beta-(2-hydroxyethyl)deoxoartemisinin” (J Med Chem, 2004)",
  "key": {"[1]": {"tested_on": "HCC 2998", "assay": "Concentration of the drug required to achieve 50% cytotoxicity against colon HCC2998 cancer cell line", "type": "functional", "settings": "Homo sapiens, read-out: LC50 (the source's name)"}, "[2]": {"tested_on": "T47D", "assay": "Concentration of the drug required to achieve 50% cytotoxicity against breast T-47D cancer cell line", "type": "cell-based", "settings": "human"}, "[3]": {"tested_on": "Jurkat", "assay": "Tested for apoptosis in jurkat cells at a concentration of 10 uM of the compound", "type": "functional, Homo sapiens", "procedure,_shortened": "(§1)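 Jurkat cells (>98% viable, <2% background apoptosis) at 1 × 10⁶ cells/mL were exposed to 0–100 μM drug (DMSO) for 24 h at 37 °C in 5% CO₂. Nuclei were stained with 50 μM propidium iodide and 0.1% Triton-X in HBSS for 10 min at 37 °C, then scored as apoptotic by flow cytometry. Triplicate incubations in one experiment, mean ± SD; Kruskal–Wallis test versus DMSO control.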"}, "[4]": {"tested_on": "NCI/ADR-RES", "assay": "inhibition against breast NCI/ ADR-RES cancer cell line", "type": "functional", "settings": "Homo sapiens"}, "[5]": {"tested_on": "RPMI-8226", "assay": "Concentration of the drug required to achieve 50% cytotoxicity against leukemia RPMI-8226 cell line", "type": "functional", "settings": "Homo sapiens, read-out: LC50 (the source's name)"}, "[6]": {"tested_on": "T47D", "assay": "inhibition against breast T-47D cancer cell line", "type": "functional", "settings": "Homo sapiens"}, "[7]": {"tested_on": "CCRF-CEM", "assay": "inhibition against leukemia CCRF-CEM cell line", "type": "functional", "settings": "Homo sapiens"}, "[8]": {"tested_on": "CCRF-CEM", "assay": "Concentration required to achieve total growth inhibition against leukemia CCRF-CEM cell line", "type": "functional", "settings": "Homo sapiens"}, "[9]": {"tested_on": "K562", "assay": "Concentration of the drug required to achieve 50% cytotoxicity against leukemia K-562 cell line", "type": "functional", "settings": "Homo sapiens, read-out: LC50 (the source's name)"}, "[10]": {"tested_on": "HCT-116", "assay": "Concentration of the drug required to achieve 50% cytotoxicity against colon HCT116 cancer cell line", "type": "functional", "settings": "Homo sapiens, read-out: LC50 (the source's name)"}, "[11]": {"tested_on": "RPMI-8226", "assay": "inhibition against leukemia RPMI-8226 cell line", "type": "functional", "settings": "Homo sapiens"}, "[12]": {"tested_on": "SW-620", "assay": "Concentration required to achieve total growth inhibition against colon SW-620 cancer cell line", "type": "functional", "settings": "Homo sapiens"}, "[13]": {"tested_on": "SW-620", "assay": "Concentration of the drug required to achieve 50% cytotoxicity against colon SW-620 cancer cell line", "type": "cell-based", "settings": "human"}, "[14]": {"tested_on": "HL-60", "assay": "Concentration of the drug required to achieve 50% cytotoxicity against leukemia HL-60(TB) cell line", "type": "functional", "settings": "Homo sapiens, read-out: LC50 (the source's name)"}, "[15]": {"tested_on": "Jurkat", "assay": "Tested for apoptosis in jurkat cells at a concentration of 30 uM of the compound", "type": "functional, Homo sapiens", "procedure,_shortened": "as §1"}, "[16]": {"tested_on": "HT-29", "assay": "Concentration required to achieve total growth inhibition against colon HT-29 cancer cell line", "type": "functional", "settings": "Homo sapiens"}, "[17]": {"tested_on": "PC-3", "assay": "Concentration required to achieve total growth inhibition against prostate PC-3 cell line", "type": "functional", "settings": "Homo sapiens"}, "[18]": {"tested_on": "LOX IMVI", "assay": "Concentration required to achieve total growth inhibition against melanoma LOX IMVI cell line", "type": "functional", "settings": "Homo sapiens"}, "[19]": {"tested_on": "SW-620", "assay": "inhibition against colon SW-620 cancer cell line", "type": "functional", "settings": "Homo sapiens"}, "[20]": {"tested_on": "HT-29", "assay": "inhibition against colon HT-29 cancer cell line", "type": "functional", "settings": "Homo sapiens"}, "[21]": {"tested_on": "Jurkat", "assay": "Tested for apoptosis in jurkat cells at a concentration of 0.1 uM of the compound", "type": "functional, Homo sapiens", "procedure,_shortened": "(§2)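 Jurkat cells (1 × 10⁶ cells mL⁻¹; >98% viable, <2% background apoptosis) incubated 24 h at 37 °C with compound (0–100 μM range, in DMSO). Nuclei stained with propidium iodide (50 μM) in HBSS with 0.1% Triton-X for 10 min at 37 °C. Apoptotic nuclei measured by flow cytometry. Mean ± SD of triplicate incubations in one experiment; Kruskal–Wallis test against DMSO control.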"}, "[22]": {"tested_on": "Jurkat", "assay": "Tested for apoptosis in jurkat cells at a concentration of 3 uM of the compound", "type": "functional, Homo sapiens", "procedure,_shortened": "as §1"}, "[23]": {"tested_on": "Malme-3M", "assay": "inhibition against melanoma MALME-3M cell line", "type": "functional", "settings": "Homo sapiens"}, "[24]": {"tested_on": "Jurkat", "assay": "Inhibitory concentration against jurkat cells", "type": "functional, cell-based", "settings": "Homo sapiens", "procedure,_shortened": "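HL60 (2.5 × 10⁴/well) or Jurkat (1 × 10⁵/well) in RPMI-1640 with 10% FBS and 1% L-glutamine, 5% CO2, 37 °C. Exposed to 10⁻¹⁰–10⁻⁴ M for 72 h, final DMSO below 0.5% v/v. [3H]-thymidine (0.5 μCi) added for the final 24 h. Incorporation counted by β-scintillation.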"}, "[25]": {"assay": "Concentration of the drug required to achieve 50% cytotoxicity against leukemia CCRF-CEM cell line", "type": "functional", "settings": "Homo sapiens, read-out: LC50 (the source's name)"}, "[26]": {"tested_on": "UACC-62", "assay": "Concentration required to achieve total growth inhibition against melanoma UACC-62 cell line", "type": "functional", "settings": "Homo sapiens"}, "[27]": {"tested_on": "SR", "assay": "inhibition against leukemia SR cell line", "type": "functional", "settings": "Homo sapiens"}, "[28]": {"tested_on": "HL-60", "assay": "inhibition against leukemia HL-60(TB) cell line", "type": "functional", "settings": "Homo sapiens"}, "[29]": {"tested_on": "MCF7", "assay": "inhibition against breast MCF-7 cancer cell line", "type": "functional", "settings": "Homo sapiens"}, "[30]": {"tested_on": "NCI/ADR-RES", "assay": "Concentration required to achieve total growth inhibition against breast NCI/ ADR-RES cancer cell line", "type": "functional", "settings": "Homo sapiens"}, "[31]": {"tested_on": "Jurkat", "assay": "Tested for apoptosis in jurkat cells at a concentration of 1 uM of the compound", "type": "functional, Homo sapiens", "procedure,_shortened": "as §1"}, "[32]": {"tested_on": "KM12", "assay": "inhibition against colon KM12 cancer cell line", "type": "functional", "settings": "Homo sapiens"}, "[33]": {"tested_on": "HT-29", "assay": "Concentration of the drug required to achieve 50% cytotoxicity against colon HT-29 cancer cell line", "type": "functional", "settings": "Homo sapiens, read-out: LC50 (the source's name)"}, "[34]": {"tested_on": "Jurkat", "assay": "Tested for apoptosis in jurkat cells at a concentration of 0 uM of the compound", "type": "functional, Homo sapiens", "procedure,_shortened": "as §2"}, "[35]": {"tested_on": "Malme-3M", "assay": "Concentration required to achieve total growth inhibition against melanoma MALME-3M cell line", "type": "functional", "settings": "Homo sapiens"}, "[36]": {"tested_on": "SR", "assay": "Concentration required to achieve total growth inhibition against leukemia SR cell line", "type": "functional", "settings": "Homo sapiens"}},
  "data": [
    {"smiles": "C[C@H]1[C@@H](CCOP(=O)(OCC[C@H]2O[C@@H]3OC4(C)CC[C@H]5[C@H](C)CC[C@@H]([C@H]2C)[C@@]35OO4)Oc2ccccc2)O[C@@H]2OC3(C)CC[C@H]4[C@H](C)CC[C@@H]1[C@@]24OO3", "note": "(single isomer, unassigned)", "values": [
      {"measurement": "CC50", "setting": "[1]", "value": "> 100", "unit": "µM"},
      {"measurement": "LC50", "setting": "[2]", "value": "> 100", "unit": "µM"},
      {"measurement": "Activity", "setting": "[3]", "value": 11.2, "unit": "%"},
      {"measurement": "GI50", "setting": "[4]", "value": 0.5, "unit": "µM"},
      {"measurement": "CC50", "setting": "[5]", "value": "> 100", "unit": "µM"},
      {"measurement": "GI50", "setting": "[6]", "value": 0.0256, "unit": "µM"},
      {"measurement": "GI50", "setting": "[7]", "value": 0.0259, "unit": "µM"},
      {"measurement": "TGI", "setting": "[8]", "value": 56, "unit": "µM"},
      {"measurement": "CC50", "setting": "[9]", "value": "> 100", "unit": "µM"},
      {"measurement": "CC50", "setting": "[10]", "value": "> 100", "unit": "µM"},
      {"measurement": "GI50", "setting": "[11]", "value": "< 0.01", "unit": "µM"},
      {"measurement": "TGI", "setting": "[12]", "value": 100, "unit": "µM"},
      {"measurement": "LC50", "setting": "[13]", "value": "> 100", "unit": "µM"},
      {"measurement": "CC50", "setting": "[14]", "value": "> 100", "unit": "µM"},
      {"measurement": "Activity", "setting": "[15]", "value": 17.3, "unit": "%"},
      {"measurement": "TGI", "setting": "[16]", "value": 23.2, "unit": "µM"},
      {"measurement": "TGI", "setting": "[17]", "value": 65.5, "unit": "µM"},
      {"measurement": "TGI", "setting": "[18]", "value": 15.6, "unit": "µM"},
      {"measurement": "GI50", "setting": "[19]", "value": "< 0.01", "unit": "µM"},
      {"measurement": "GI50", "setting": "[20]", "value": "< 0.01", "unit": "µM"},
      {"measurement": "Activity", "setting": "[21]", "value": 8.7, "unit": "%"},
      {"measurement": "Activity", "setting": "[22]", "value": 8.7, "unit": "%"},
      {"measurement": "GI50", "setting": "[23]", "value": 0.194, "unit": "µM"},
      {"measurement": "IC50", "setting": "[24]", "value": 13.2, "unit": "µM"},
      {"measurement": "CC50", "setting": "[25]", "value": "> 100", "unit": "µM"},
      {"measurement": "TGI", "setting": "[26]", "value": 21.8, "unit": "µM"},
      {"measurement": "GI50", "setting": "[27]", "value": "< 0.01", "unit": "µM"},
      {"measurement": "GI50", "setting": "[28]", "value": 0.0115, "unit": "µM"},
      {"measurement": "GI50", "setting": "[29]", "value": 0.106, "unit": "µM"},
      {"measurement": "TGI", "setting": "[30]", "value": 45.2, "unit": "µM"},
      {"measurement": "Activity", "setting": "[31]", "value": 8.9, "unit": "%"},
      {"measurement": "GI50", "setting": "[32]", "value": "< 0.01", "unit": "µM"},
      {"measurement": "CC50", "setting": "[33]", "value": "> 100", "unit": "µM"},
      {"measurement": "Activity", "setting": "[34]", "value": 7.5, "unit": "%"},
      {"measurement": "TGI", "setting": "[35]", "value": 30.8, "unit": "µM"},
      {"measurement": "TGI", "setting": "[36]", "value": 0.263, "unit": "µM"}
    ]}
  ]
}
